Test results published in ChEMBL document CHEMBL4138073, “Synthesis and biological evaluation of 8-hydroxy-2,7-naphthyridin-2-ium salts as novel inhibitors of acetylcholinesterase (AChE) and butyrylcholinesterase (BChE)” (Medchemcomm, 2017).
The source made the active and inactive calls. The rule behind the calls is not given here.

How the values were obtained:
[1] = target: Cholinesterase (Equus caballus) (UniProt P81908); assay: Inhibition of horse serum BChE at 10 uM using butyrylthiocholine chloride substrate by spectrophotometry based Ellman's assay
Method in brief: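 Ellman kinetic assay in microplates: equine serum BChE (final 0.350 U/ml) added last to start reaction; butyrylthiocholine chloride pseudo-substrate with DTNB; absorbance at 412 nm; 25 °C (room temperature). Tris-HCl 50 mM pH 8 buffer with DMSO ≤0.05% final. Compound absorbance read before enzyme addition as blank. Physostigmine 10 µM final as positive control. Primary screen at 10 µM.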

[2] = Dissociation constant, pKa of the compound at 52 uM at pH 2.3 to 12.3 by UV-Vis spectroscopy; format: physicochemical
[3] = target: Acetylcholinesterase (Electrophorus electricus, UniProt O42275); assay: Inhibition of electric eel AChE at using acetylthiocholine iodide substrate by spectrophotometry based Ellman's assay
[4] = target: Cholinesterase (Equus caballus, UniProt P81908); assay: Inhibition of horse serum BChE at using butyrylthiocholine chloride substrate by spectrophotometry based Ellman's assay
Sequence of Cholinesterase (P81908 whole entry): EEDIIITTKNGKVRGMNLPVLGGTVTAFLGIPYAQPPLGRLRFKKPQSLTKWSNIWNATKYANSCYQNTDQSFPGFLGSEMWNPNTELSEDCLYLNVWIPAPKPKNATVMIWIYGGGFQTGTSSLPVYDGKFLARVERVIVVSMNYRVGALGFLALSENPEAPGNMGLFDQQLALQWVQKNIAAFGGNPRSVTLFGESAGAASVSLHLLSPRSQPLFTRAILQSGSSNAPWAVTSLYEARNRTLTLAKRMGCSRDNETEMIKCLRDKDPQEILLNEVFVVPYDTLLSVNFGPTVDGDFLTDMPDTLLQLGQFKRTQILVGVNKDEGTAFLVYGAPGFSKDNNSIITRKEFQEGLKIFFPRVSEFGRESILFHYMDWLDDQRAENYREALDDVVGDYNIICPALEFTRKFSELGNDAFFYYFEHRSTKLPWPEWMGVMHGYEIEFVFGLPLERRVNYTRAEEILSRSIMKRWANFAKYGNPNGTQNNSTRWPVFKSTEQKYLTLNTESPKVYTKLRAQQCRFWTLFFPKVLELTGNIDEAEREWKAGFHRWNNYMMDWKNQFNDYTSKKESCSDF

Sequence of Cholinesterase (Equus caballus) (P81908 whole entry): as above
Sequence of Acetylcholinesterase (O42275 whole entry): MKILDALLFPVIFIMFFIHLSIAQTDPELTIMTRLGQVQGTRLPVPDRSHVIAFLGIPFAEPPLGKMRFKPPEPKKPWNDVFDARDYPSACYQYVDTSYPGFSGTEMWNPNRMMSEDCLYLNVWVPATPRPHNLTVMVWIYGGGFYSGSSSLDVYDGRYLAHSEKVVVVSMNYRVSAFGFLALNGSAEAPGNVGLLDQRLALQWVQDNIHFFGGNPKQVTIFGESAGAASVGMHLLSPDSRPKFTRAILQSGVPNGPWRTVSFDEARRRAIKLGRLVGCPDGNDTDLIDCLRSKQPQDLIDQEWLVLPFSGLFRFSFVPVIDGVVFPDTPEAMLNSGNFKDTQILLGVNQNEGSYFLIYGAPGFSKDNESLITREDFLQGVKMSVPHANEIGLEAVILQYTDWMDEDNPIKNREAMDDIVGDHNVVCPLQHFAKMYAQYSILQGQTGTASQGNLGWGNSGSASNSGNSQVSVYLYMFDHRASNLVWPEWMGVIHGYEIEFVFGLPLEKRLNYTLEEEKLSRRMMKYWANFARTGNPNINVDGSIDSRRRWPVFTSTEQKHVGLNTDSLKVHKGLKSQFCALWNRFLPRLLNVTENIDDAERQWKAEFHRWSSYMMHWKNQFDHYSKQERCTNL

With `Oc1nc2c(c3cc[n+](Cc4ccccc4)cc13)CCc1ccccc1-2` the inhibition [1] was “inactive”.

`C[n+]1ccc2cc(-c3ccccc3)nc(O)c2c1` gave a pKa at 52 µM [2] of 8.7.

Compound `C[n+]1ccc2cc(-c3ccccc3)[nH]c(=O)c2c1` has an inhibition [1] of 51.6%.

With `CC[n+]1ccc2cc(-c3ccccn3)nc(O)c2c1` the inhibition [1] was 48.5%.

In the case of `Oc1nc(-c2ccc3ccccc3c2)cc2cc[n+](Cc3ccccc3)cc12`, the inhibition [1] is reported as 97.1%, the IC50 [3] is reported as 990 nM and the IC50 [4] is reported as 2880 nM.

`Oc1nc(-c2ccccc2)cc2cc[n+](Cc3ccccc3)cc12` showed an inhibition [1] of 76.4%, an IC50 [3] of 2570 nM and an IC50 [4] of 4990 nM.

With `CC[n+]1ccc2cc(-c3ccccc3)nc(O)c2c1` the inhibition [1] was 45.9%.

For `CC[n+]1ccc2cc(-c3ccc4ccccc4c3)nc(O)c2c1`, the inhibition [1] was 59.5%.

`CC[n+]1ccc2c3c(nc(O)c2c1)-c1ccccc1C3` showed an inhibition [1] of 77.3% and an IC50 [3] of 1550 nM.
